One series concerns SK-OV-3. Put plainly: Cytotoxicity against human SKOV3 cells transfected with luciferase gene assessed as cell viability at 0.01 to 10 uM after 24 to 72 hrs by MTT assay. The class given is cell-based. As to conditions: sk-ov-3, 10 µM. A general note: Tetrazolium dyes change colour on reduction, which living cells bring about.
For series [1], the target named is 72 kDa type IV collagenase (Homo sapiens, UniProt P08253). Put plainly: Inhibition of recombinant human MMP-2 using Mca-Lys-Pro-Leu-Gly-Leu-Dap(Dnp)-Ala-Arg-NH2 as substrate incubated for 4 hrs measured every 15 secs for 20 mins by fluorimetric assay. Put shortly:
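Pro-MMP-2 was activated with 2 mM APMA for 1 h at 37 °C and used at 0.56 nM final. It was preincubated with inhibitor for 4 h at 25 °C in Tris 50 mM pH 7.5 buffer containing NaCl, CaCl2, Brij-35 and 1% DMSO. Substrate was at 2 µM final, ex 325/em 400 nm, run in duplicate. IC50 was taken from initial-velocity ratios, vi/vo = 1/(1+[I]/IC50).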

Series [2] addresses T1, Disintegrin and metalloproteinase domain-containing protein 17 (Homo sapiens, UniProt P78536). Put plainly: Inhibition of recombinant human ADAM-17 using Mca-Lys-Pro-Leu-Gly-Leu-Dap(Dnp)-Ala-Arg-NH2 as substrate incubated for 30 mins measured every 15 secs for 20 mins by fluorimetric assay. Put shortly: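 Enzyme at 5 nM final was preincubated with inhibitor for 30 min at 37 °C in Tris 25 mM pH 9, ZnCl2 25 µM, 0.005% Brij-35. Substrate was at 2 µM final. Fluorescence increase (ex 325/em 400 nm) gave initial rates, in duplicate. IC50 was derived from vi/vo = 1/(1+[I]/IC50).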

Series [3] deals with T1, Disintegrin and metalloproteinase domain-containing protein 17. Put plainly: Inhibition of ADAM-17 in human A2780 cells assessed as inhibition of pervanadate-induced sALCAM release incubated for 30 mins prior to pervanadate induction measured after 90 mins by ELISA. The class given is cell-based. Background: An ELISA detects its analyte on a solid surface through an enzyme-linked reagent.

Series [4] deals with T2, Disintegrin and metalloproteinase domain-containing protein 10 (Homo sapiens, UniProt O14672).
T2 sequence (O14672 whole entry): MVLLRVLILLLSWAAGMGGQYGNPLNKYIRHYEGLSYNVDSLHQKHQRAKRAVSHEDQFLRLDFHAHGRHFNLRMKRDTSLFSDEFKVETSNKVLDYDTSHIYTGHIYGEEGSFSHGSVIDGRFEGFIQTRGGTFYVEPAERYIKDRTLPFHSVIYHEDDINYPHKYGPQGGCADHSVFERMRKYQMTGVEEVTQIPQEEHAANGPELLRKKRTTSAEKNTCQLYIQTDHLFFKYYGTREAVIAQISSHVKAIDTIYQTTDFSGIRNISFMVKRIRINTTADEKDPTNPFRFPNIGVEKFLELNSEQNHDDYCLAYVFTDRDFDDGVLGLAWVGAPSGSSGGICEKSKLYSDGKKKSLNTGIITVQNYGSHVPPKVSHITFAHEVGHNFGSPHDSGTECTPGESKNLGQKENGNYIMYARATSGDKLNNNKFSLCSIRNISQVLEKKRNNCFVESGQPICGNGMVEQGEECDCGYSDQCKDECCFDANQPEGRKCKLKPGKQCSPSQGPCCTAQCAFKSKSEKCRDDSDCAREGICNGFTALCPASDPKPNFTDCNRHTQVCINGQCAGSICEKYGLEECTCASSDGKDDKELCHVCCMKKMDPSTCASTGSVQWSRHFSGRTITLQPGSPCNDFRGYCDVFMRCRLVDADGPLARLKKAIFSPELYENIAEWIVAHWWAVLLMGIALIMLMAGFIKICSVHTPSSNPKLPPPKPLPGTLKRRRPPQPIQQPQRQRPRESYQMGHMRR
Put plainly: Inhibition of recombinant human ADAM-10 using Mca-Lys-Pro-Leu-Gly-Leu-Dap(Dnp)-Ala-Arg-NH2 as substrate incubated for 1 hr measured every 15 secs for 20 mins by fluorimetric assay. Put shortly:
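Enzyme at 20 nM final was preincubated with inhibitor for 1 h at 37 °C in pH 9 buffer (Tris 25 mM, ZnCl2 25 µM, 0.005% Brij-35). Substrate was at 10 µM final. Fluorescence (ex 325/em 400 nm) was followed for initial velocity, in duplicate. IC50 was calculated with vi/vo = 1/(1+[I]/IC50).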

Series [5] deals with T1, Disintegrin and metalloproteinase domain-containing protein 17. Put plainly: Inhibition of ADAM-17 in human SKOV3 cells transfected with luciferase gene assessed as inhibition of pervanadate-induced sALCAM release incubated for 30 mins prior to pervanadate induction measured after 90 mins by ELISA. The class given is cell-based, SK-OV-3.
Series [6] has the same target. Put plainly: Inhibition of ADAM-17 in human A2780 cells assessed as inhibition of EGF-induced sALCAM release incubated for 30 mins prior to EGF induction measured after 18 hrs by ELISA. In kind it is cell-based.
The target is the same in series [7]. Put plainly: Inhibition of ADAM-17 in human A2774 cells assessed as inhibition of EGF-induced sALCAM release incubated for 30 mins prior to EGF induction measured after 18 hrs by ELISA. In kind it is cell-based.
Series [8] is described as follows: Cytotoxicity against human A2774 cells assessed as cell viability at 0.01 to 10 uM after 24 to 72 hrs by MTT assay. In kind it is cell-based. As to conditions: a2774, 10 µM.
In the next series the test system is A2780. Put plainly: Cytotoxicity against human A2780 cells assessed as cell viability at 0.01 to 10 uM after 24 to 72 hrs by MTT assay. In kind it is cell-based. The conditions noted are these: a2780, 10 µM.
In series [9] the target is T1, Disintegrin and metalloproteinase domain-containing protein 17. Put plainly: Inhibition of ADAM-17 in human A2774 cells assessed as inhibition of pervanadate-induced sALCAM release incubated for 30 mins prior to pervanadate induction measured after 90 mins by ELISA. The class given is cell-based.
The target in series [10] is Matrix metalloproteinase-9 (Homo sapiens, UniProt P14780). Put plainly: Inhibition of recombinant human MMP-9 using Mca-Lys-Pro-Leu-Gly-Leu-Dap(Dnp)-Ala-Arg-NH2 as substrate incubated for 4 hrs measured every 15 secs for 20 mins by fluorimetric assay. Summed up: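 Pro-MMP-9 was activated with 1 mM APMA for 1 h at 37 °C and used at 1.3 nM final. Inhibitor was incubated with enzyme for 4 h at 25 °C in Tris 50 mM pH 7.5, NaCl 150 mM, CaCl2 10 mM, 0.05% Brij-35, 1% DMSO. Substrate was at 2 µM final, ex 325/em 400 nm, in duplicate. IC50 was obtained from vi/vo = 1/(1+[I]/IC50).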

In another series the target is T3, Interstitial collagenase (Homo sapiens, UniProt P03956).
T3 sequence (P03956 whole entry): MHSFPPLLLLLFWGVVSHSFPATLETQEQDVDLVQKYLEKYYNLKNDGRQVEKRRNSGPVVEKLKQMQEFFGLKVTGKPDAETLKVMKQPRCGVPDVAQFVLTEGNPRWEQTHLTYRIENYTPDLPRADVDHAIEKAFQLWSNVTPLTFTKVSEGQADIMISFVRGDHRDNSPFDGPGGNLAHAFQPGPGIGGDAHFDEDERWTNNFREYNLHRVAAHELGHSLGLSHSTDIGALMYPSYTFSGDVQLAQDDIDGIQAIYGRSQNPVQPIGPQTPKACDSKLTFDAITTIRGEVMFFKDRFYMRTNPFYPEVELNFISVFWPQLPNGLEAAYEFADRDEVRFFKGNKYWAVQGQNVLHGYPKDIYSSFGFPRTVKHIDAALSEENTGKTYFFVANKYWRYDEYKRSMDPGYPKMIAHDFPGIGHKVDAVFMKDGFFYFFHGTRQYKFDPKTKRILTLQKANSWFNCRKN
Put plainly: Inhibition of recombinant human MMP-1 using Mca-Lys-Pro-Leu-Gly-Leu-Dap(Dnp)-Ala-Arg-NH2 as substrate incubated for 4 hrs measured every 15 secs for 20 mins by fluorimetric assay. Summed up:
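Pro-MMP-1 was activated with 2 mM APMA for 2 h at 37 °C. Enzyme (2.0 nM final) was incubated with inhibitor in Tris 50 mM pH 7.5, NaCl 150 mM, CaCl2 10 mM, 0.05% Brij-35, 1% DMSO for 4 h at 25 °C. Substrate was added at 2 µM final. Fluorescence (ex 325/em 400 nm) was read for initial rates, in duplicate. IC50 came from vi/vo = 1/(1+[I]/IC50).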

The target in series [11] is Matrix metalloproteinase-14 (Homo sapiens, UniProt P50281). Put plainly: Inhibition of recombinant human MMP-14 catalytic domain using Mca-Lys-Pro-Leu-Gly-Leu-Dap(Dnp)-Ala-Arg-NH2 as substrate incubated for 4 hrs measured every 15 secs for 20 mins by fluorimetric assay. Put shortly: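 MMP-14 catalytic domain was used at 1.0 nM final with no activation step. It was incubated with inhibitor for 4 h at 25 °C in Tris 50 mM pH 7.5 buffer with NaCl 150 mM, CaCl2 10 mM, 0.05% Brij-35 and 1% DMSO. Substrate was at 2 µM final, ex 325/em 400 nm, duplicate wells. IC50 was fitted by vi/vo = 1/(1+[I]/IC50).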

The target in series [12] is T1, Disintegrin and metalloproteinase domain-containing protein 17. Put plainly: Inhibition of ADAM-17 in human SKOV3 cells transfected with luciferase gene assessed as inhibition of EGF-induced sALCAM release incubated for 30 mins prior to EGF induction measured after 18 hrs by ELISA. In kind it is cell-based, SK-OV-3.

The structures appear in SMILES notation.

T1 sequence (P78536 whole entry, the tested form may be a part): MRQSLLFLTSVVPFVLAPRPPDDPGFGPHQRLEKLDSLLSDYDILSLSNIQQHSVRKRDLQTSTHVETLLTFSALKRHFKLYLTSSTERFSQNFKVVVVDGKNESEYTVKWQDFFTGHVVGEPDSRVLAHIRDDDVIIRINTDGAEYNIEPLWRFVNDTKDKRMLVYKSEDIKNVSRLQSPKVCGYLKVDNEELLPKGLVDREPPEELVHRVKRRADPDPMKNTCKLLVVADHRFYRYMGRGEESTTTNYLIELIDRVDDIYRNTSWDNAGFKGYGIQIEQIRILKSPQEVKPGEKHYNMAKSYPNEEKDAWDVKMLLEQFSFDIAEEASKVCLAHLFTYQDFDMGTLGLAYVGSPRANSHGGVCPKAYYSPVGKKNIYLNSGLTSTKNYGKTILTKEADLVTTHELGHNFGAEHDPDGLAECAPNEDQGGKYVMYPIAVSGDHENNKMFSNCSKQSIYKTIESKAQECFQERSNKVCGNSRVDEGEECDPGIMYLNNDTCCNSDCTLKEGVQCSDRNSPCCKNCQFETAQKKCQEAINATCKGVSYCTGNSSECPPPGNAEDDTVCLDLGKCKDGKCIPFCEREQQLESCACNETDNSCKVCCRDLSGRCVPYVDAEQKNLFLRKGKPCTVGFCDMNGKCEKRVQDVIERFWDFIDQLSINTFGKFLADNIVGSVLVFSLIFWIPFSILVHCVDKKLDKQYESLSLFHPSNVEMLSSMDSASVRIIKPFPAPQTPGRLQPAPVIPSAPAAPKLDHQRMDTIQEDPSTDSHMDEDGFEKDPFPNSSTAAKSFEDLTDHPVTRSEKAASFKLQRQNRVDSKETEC
72 kDa type IV collagenase, sequence (P08253 whole entry): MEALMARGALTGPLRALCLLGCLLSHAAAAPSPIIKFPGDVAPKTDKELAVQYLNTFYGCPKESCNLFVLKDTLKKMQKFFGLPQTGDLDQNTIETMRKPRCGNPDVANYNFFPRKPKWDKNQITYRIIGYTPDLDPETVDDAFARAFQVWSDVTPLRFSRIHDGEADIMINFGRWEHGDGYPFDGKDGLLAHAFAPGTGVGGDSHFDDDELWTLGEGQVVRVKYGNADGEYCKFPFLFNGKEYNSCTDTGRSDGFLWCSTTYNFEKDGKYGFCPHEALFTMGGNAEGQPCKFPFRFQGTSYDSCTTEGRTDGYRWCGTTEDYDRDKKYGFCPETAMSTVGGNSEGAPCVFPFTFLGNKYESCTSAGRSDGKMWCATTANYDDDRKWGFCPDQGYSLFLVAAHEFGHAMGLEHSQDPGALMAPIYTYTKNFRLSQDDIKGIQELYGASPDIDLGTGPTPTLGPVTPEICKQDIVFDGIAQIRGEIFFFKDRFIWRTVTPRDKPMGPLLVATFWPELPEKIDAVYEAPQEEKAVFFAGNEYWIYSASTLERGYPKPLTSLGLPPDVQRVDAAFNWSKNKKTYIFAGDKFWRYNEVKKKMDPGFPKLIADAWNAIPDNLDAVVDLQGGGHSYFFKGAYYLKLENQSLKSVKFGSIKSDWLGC
Matrix metalloproteinase-9, sequence (P14780 whole entry): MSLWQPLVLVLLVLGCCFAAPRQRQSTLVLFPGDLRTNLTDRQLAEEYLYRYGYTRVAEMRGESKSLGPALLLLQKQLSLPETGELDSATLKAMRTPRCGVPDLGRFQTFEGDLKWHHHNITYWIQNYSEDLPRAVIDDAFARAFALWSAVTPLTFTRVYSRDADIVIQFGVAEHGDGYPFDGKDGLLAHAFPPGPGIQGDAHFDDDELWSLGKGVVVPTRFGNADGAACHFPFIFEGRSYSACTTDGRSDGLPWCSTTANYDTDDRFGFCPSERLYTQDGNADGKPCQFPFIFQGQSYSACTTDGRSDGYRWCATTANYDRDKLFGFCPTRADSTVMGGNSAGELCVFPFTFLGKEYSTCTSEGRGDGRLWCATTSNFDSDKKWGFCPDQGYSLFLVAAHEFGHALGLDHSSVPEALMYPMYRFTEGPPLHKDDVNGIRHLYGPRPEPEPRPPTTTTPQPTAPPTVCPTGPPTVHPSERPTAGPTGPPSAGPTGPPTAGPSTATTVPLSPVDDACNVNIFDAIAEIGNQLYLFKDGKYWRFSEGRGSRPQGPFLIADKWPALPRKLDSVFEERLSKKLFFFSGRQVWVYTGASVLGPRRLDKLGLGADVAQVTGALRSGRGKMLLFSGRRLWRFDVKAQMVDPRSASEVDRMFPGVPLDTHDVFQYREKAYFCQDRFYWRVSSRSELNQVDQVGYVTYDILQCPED

As a reminder, the IC50 is the midpoint of a concentration-inhibition curve. Consider `O=C(CNS(=O)(=O)c1ccc(OCc2cc(Br)cc(Br)c2)cc1)NO`, for which the Activity entry (in the series on SK-OV-3; in series [8]; with A2780) was “Non-toxic” throughout. Further, the IC50 in series [1] was 1.75 µM; in series [2], 0.105 µM; in series [3], 0.84 µM; in [4] it was 39 µM; in [5], 5.3 µM; in [6] it was above 10 µM. Besides, the IC50 in [7] is above 10 µM; in [9], above 10 µM; in series [10] it was 51 µM; at Interstitial collagenase, above 500 µM; in series [11], 113 µM; in series [12] it was above 10 µM.
On to `O=C(NCC[C@@H](NS(=O)(=O)c1ccc(OCc2cc(Br)cc(Br)c2)cc1)C(=O)NO)OCc1ccccc1`, for which the Activity result (in the series on SK-OV-3; in series [8]; in the series on A2780) was “Non-toxic” throughout. Also, the IC50 in series [1] is 4.1 µM; in [2], 0.043 µM; in series [3], 0.825 µM; in series [4], 8.2 µM; in [5], 2.1 µM; in series [6], above 10 µM. Further, the IC50 is above 10 µM in series [7]; 1.39 µM in series [9]; 11 µM in series [10]; 400 µM at Interstitial collagenase; 104 µM in series [11]; 9.52 µM in series [12].
For `O=C(NCCC[C@@H](NS(=O)(=O)c1ccc(OCc2cc(Br)cc(Br)c2)cc1)C(=O)NO)OCc1ccccc1`, the Activity result (in the series with SK-OV-3; in [8]; with A2780) was “Non-toxic” throughout. Also, the 50% inhibitory concentration (IC50) in series [1] turned out to be 1.44 µM; in series [2], 0.011 µM; in [3] it was 0.349 µM; in series [4] it was 0.3 µM; in [5] it was 0.35 µM; in [6], 10 µM. In addition, the IC50 in series [7] amounted to 7.63 µM; in series [9], 0.274 µM; in series [10], 4.4 µM; on Interstitial collagenase it was 370 µM; in [11], 68 µM; in [12] it was 5.64 µM.

The values are drawn from ChEMBL document CHEMBL2429772, “Selective arylsulfonamide inhibitors of ADAM-17: hit optimization and activity in ovarian cancer cell models” (J Med Chem, 2013).
